ChEMBL document CHEMBL3596088, “Deepening the Topology of the Translocator Protein Binding Site by Novel N,N-Dialkyl-2-arylindol-3-ylglyoxylamides” (J Med Chem, 2015)

What was measured:
Translocator protein = Translocator protein (Rattus norvegicus, UniProt P16257); test: Inhibition of [3H]PK11195 binding to TSPO in rat kidney mitochondrial membranes; type: cell membranes
Rattus norvegicus = species: Rattus norvegicus; test: Inhibition of [3H]flumazenil binding to benzodiazepine receptor in rat cerebral cortex membranes at 10 uM incubated for 90 mins; type: cell membranes; conditions: Membrane
Summary of the method: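 Crude rat cerebral cortex membrane fraction from differential centrifugation, washed to remove endogenous GABA. Incubated with 0.4 nM [3H]Ro15-1788 (flumazenil) for 90 min at 0 °C in 50 mM Tris-citrate, pH 7.4. Test compound at 10 μM; result given as percent inhibition of binding.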

Sequence of Translocator protein (P16257 whole entry, looked up): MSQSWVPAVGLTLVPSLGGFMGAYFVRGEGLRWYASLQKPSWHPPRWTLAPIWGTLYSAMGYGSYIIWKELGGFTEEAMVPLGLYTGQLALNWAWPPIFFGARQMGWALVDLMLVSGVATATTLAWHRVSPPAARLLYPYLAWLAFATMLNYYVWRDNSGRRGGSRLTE

Compound | Ki (Translocator protein) [nM] | inhibition (Rattus norvegicus) [%]
CCCN(CCC)C(=O)C(=O)c1c(-c2ccc(OC)cc2)[nH]c2ccccc12 | 5.8 | 0
CCCCN(C)C(=O)C(=O)c1c(-c2ccc3ccccc3c2)[nH]c2ccccc12 | 0.56 | 0
CCCN(CCC)C(=O)C(=O)c1c(-c2ccc(N)cc2)[nH]c2ccccc12 | 44.4 | 0
CCCCN(CCCC)C(=O)C(=O)c1c(-c2ccc(C(=O)OC)cc2)[nH]c2ccccc12 | 2.7 | 0
CCCCCCN(CCCCCC)C(=O)C(=O)c1c(-c2ccsc2)[nH]c2ccccc12 | 0.89 | 0
CCCCCCN(CCCCCC)C(=O)C(=O)c1c(-c2ccc(C(=O)OC)cc2)[nH]c2ccccc12 | 3.3 | 0
CCCN(CCC)C(=O)C(=O)c1c(-c2ccc(O)cc2)[nH]c2ccccc12 | 16.1 | 0
CCCCCN(C)C(=O)C(=O)c1c(-c2ccc3ccccc3c2)[nH]c2ccccc12 | 0.37 | 0
CCCCN(CCCC)C(=O)C(=O)c1c(-c2ccc(-c3ccccc3)cc2)[nH]c2ccccc12 | 5.5 | 0
CCCN(CCC)C(=O)C(=O)c1c(-c2ccc(-c3ccccc3)cc2)[nH]c2ccccc12 | 0.53 | 0
CN1C(=O)CN=C(c2ccc(Cl)cc2)c2cc(Cl)ccc21 | – | 0
CCCN(CCC)C(=O)C(=O)c1c(-c2ccsc2)[nH]c2ccccc12 | 1.2 | 0
CCCN(CCC)C(=O)C(=O)c1c(-c2ccc(C(=O)OC)cc2)[nH]c2ccccc12 | 3.1 | 0
CCCCN(CCCC)C(=O)C(=O)c1c(-c2ccc(OC)cc2)[nH]c2ccccc12 | 20.3 | 0
CCCCCCN(CCCCCC)C(=O)C(=O)c1c(-c2ccc(O)cc2)[nH]c2ccccc12 | 6.3 | 0
CCCCN(CCCC)C(=O)C(=O)c1c(-c2ccc(N)cc2)[nH]c2ccccc12 | 133 | 0
CCCN(CCC)C(=O)C(=O)c1c(-c2ccc3ccccc3c2)[nH]c2ccccc12 | – | 0
CCCCCCN(CCCCCC)C(=O)C(=O)c1c(-c2ccc3ccccc3c2)[nH]c2ccccc12 | 0.52 | 0
CCC(C)N(C)C(=O)c1cc2ccccc2c(-c2ccccc2Cl)n1 (configuration not stated) | – | 0
CCCCCCN(CCCCCC)C(=O)C(=O)c1c(-c2ccc(N)cc2)[nH]c2ccccc12 | 4.2 | 0
CCCCN(CC)C(=O)C(=O)c1c(-c2ccc3ccccc3c2)[nH]c2ccccc12 | 0.51 | 0
CCCCCCN(CCCCCC)C(=O)C(=O)c1c(-c2ccc(-c3ccccc3)cc2)[nH]c2ccccc12 | 1.8 | 0
CCCCCCN(CCCCCC)C(=O)C(=O)c1c(-c2ccc(C(=O)O)cc2)[nH]c2ccccc12 | 184 | 0
CCCCN(CCCC)C(=O)C(=O)c1c(-c2ccc3ccccc3c2)[nH]c2ccccc12 | 0.54 | 0
CCCCN(CCCC)C(=O)C(=O)c1c(-c2ccc(C(=O)O)cc2)[nH]c2ccccc12 | 406 | 0
CCN(Cc1ccccc1)C(=O)C(=O)c1c(-c2ccc3ccccc3c2)[nH]c2ccccc12 | 0.51 | 0
CCCCCCN(CCCCCC)C(=O)C(=O)c1c(-c2ccc(OC)cc2)[nH]c2ccccc12 | 4 | 0
CCCCN(CCCC)C(=O)C(=O)c1c(-c2ccc(O)cc2)[nH]c2ccccc12 | 25.7 | 0
CCCCN(CCCC)C(=O)C(=O)c1c(-c2ccsc2)[nH]c2ccccc12 | 2.8 | 0
CCCN(CCC)C(=O)C(=O)c1c(-c2ccc(C(=O)O)cc2)[nH]c2ccccc12 | 343 | 0
